In ChEMBL document CHEMBL4138242, “Synthesis and antibacterial evaluation of novel cationic chalcone derivatives possessing broad spectrum antibacterial activity” (Eur J Med Chem, 2018):
Active and inactive are the calls of the source. The calls are words filed in the database; no cut-off is given here.

Legend:
Staphylococcus aureus [1] = assay: Antibacterial activity against Staphylococcus aureus ATCC 29213 after 16 to 20 hrs by broth microdilution method; assay type: functional
Summary of the method: (§1)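 Broth microdilution per CLSI. Bacteria grown 4-6 h (about 10⁸ CFU/mL), then diluted to about 10⁶ CFU/mL. Medium: Mueller-Hinton broth, except Luria-Bertani broth for E. coli. Compounds in sterile water, twofold series 256-0.5 µg/mL, mixed 1:1 with inoculum, 37 °C for 16-20 h. MIC is the lowest concentration without visible growth. Duplicate wells; experiment repeated at least twice.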

Enterococcus faecalis = assay: Antibacterial activity against Enterococcus faecalis ATCC 29212 after 16 to 20 hrs by broth microdilution method; assay type: functional; summary of the method: as §1
Escherichia coli [2] = assay: Antibacterial activity against Escherichia coli ATCC 25922 after 16 to 20 hrs by broth microdilution method; assay type: functional; summary of the method: as §1
Salmonella enterica = assay: Antibacterial activity against Salmonella enterica ATCC 13076 after 16 to 20 hrs by broth microdilution method; assay type: functional; summary of the method: as §1
[3] = Hemolytic activity in sheep RBC after 1 hr; assay type: ADME, cell-based, Ovis aries, Erythrocyte; conditions: sheep red blood cells (erythrocytes)
Summary of the method: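 Sheep red blood cells (150 µL suspension) mixed with 50 µL of compound dilutions (5120-10 µg/mL), 1 h at 37 °C, then centrifuged. Supernatant read at 540 nm. Percent hemolysis calculated relative to RBC-only control (0%) and 0.1% Triton X-100 (100%).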

Staphylococcus aureus [4] = assay: Antibacterial activity against methicillin-resistant Staphylococcus aureus clinical isolate 1105183 cono7 after 16 to 20 hrs by broth microdilution method; assay type: functional
Summary of the method: (§2)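 CLSI broth microdilution in Mueller-Hinton broth. A 4-6 h culture was diluted to about 10⁶ CFU/mL and mixed 1:1 with compound dilutions prepared at 256 to 0.5 µg/mL from aqueous stocks. Plates were incubated at 37 °C for 16-20 h and read visually for MIC. Each concentration was run in duplicate, and the experiment was repeated at least twice. Vancomycin and meropenem were comparators.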

Staphylococcus aureus [5] = assay: Antibacterial activity against methicillin-resistant Staphylococcus aureus clinical isolate 20130911034sau after 16 to 20 hrs by broth microdilution method; assay type: functional; summary of the method: as §2
Staphylococcus aureus [6] = assay: Antibacterial activity against methicillin-resistant Staphylococcus aureus clinical isolate 0831010 after 16 to 20 hrs by broth microdilution method; assay type: functional; summary of the method: as §2
Staphylococcus aureus [7] = assay: Antibacterial activity against methicillin-resistant Staphylococcus aureus clinical isolate 1104060 after 16 to 20 hrs by broth microdilution method; assay type: functional; summary of the method: as §2
Staphylococcus aureus [8] = assay: Antibacterial activity against methicillin-resistant Staphylococcus aureus clinical isolate 20131012632sau after 16 to 20 hrs by broth microdilution method; assay type: functional; summary of the method: as §2
Staphylococcus aureus [9] = assay: Antibacterial activity against methicillin-resistant Staphylococcus aureus clinical isolate 1207007 after 16 to 20 hrs by broth microdilution method; assay type: functional; summary of the method: as §2
Staphylococcus aureus [10] = assay: Antibacterial activity against methicillin-resistant Staphylococcus aureus clinical isolate 1-may after 16 to 20 hrs by broth microdilution method; assay type: functional; summary of the method: as §2
Staphylococcus aureus [11] = assay: Antibacterial activity against methicillin-resistant Staphylococcus aureus clinical isolate 0906202 after 16 to 20 hrs by broth microdilution method; assay type: functional; summary of the method: as §2
Staphylococcus aureus [12] = assay: Antibacterial activity against methicillin-resistant Staphylococcus aureus clinical isolate 1208143 after 16 to 20 hrs by broth microdilution method; assay type: functional; summary of the method: as §2
Escherichia coli [13] = assay: Disruption of 72 hrs cultured Escherichia coli ATCC 25922 biofilm assessed as decrease in cell viability in biofilm after 24 hrs by crystal violet staining-based assay; assay type: functional, organism-based
Staphylococcus aureus [14] = assay: Bactericidal activity against methicillin-resistant Staphylococcus aureus in presence of 50% sheep serum after 20 to 24 hrs; assay type: functional; conditions: read-out: MBC99.9
Summary of the method: (§3)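 MRSA at 10⁵ CFU/mL in 50% MHB plus 50% sheep serum, plasma or defibrinated blood; serum and plasma were obtained by centrifugation at 3,500 rpm for 10 min. Aqueous dilutions prepared at 512-4 µg/mL were added 1:3 to the suspension and incubated for 20-24 h at 37 °C. Well contents (20 µL) were plated on MHA for 20-24 h, and MBC was the concentration giving no colonies.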

Staphylococcus aureus [15] = assay: Bactericidal activity against methicillin-resistant Staphylococcus aureus in presence of 50% sheep blood after 20 to 24 hrs; assay type: functional; conditions: read-out: MBC99.9; summary of the method: as §3
Staphylococcus aureus [16] = assay: Ratio of MBC99.9 for methicillin-resistant Staphylococcus aureus in presence of 50% sheep serum to MBC99.9 for methicillin-resistant Staphylococcus aureus ATCC 29213 in presence of 50% sheep plasma; assay type: functional; summary of the method: as §3
Staphylococcus aureus [17] = assay: Bactericidal activity against Staphylococcus aureus ATCC 29213 at 6 times MIC after 3 hrs by time-kill assay (reference value: 10^6.1 CFU/ml); assay type: functional
Summary of the method: (§4)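 Overnight cultures diluted 1:10,000 in MHB and grown at 37 °C, 225 rpm, for 2 h (early exponential) or 5 h (late exponential). Cells exposed to compound at 6× or 8× MIC in tubes at 37 °C, 225 rpm. At intervals, aliquots were spun, resuspended in PBS, tenfold diluted, plated on MHA overnight at 37 °C and counted as CFU/mL. Biological replicates.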

Escherichia coli [18] = assay: Bactericidal activity against Escherichia coli ATCC 25922 at 6 to 8 times MIC after 6 hrs by time-kill assay; assay type: functional, organism-based; summary of the method: as §4
Staphylococcus aureus [19] = assay: Induction of cytoplasmic membrane depolarization in Staphylococcus aureus ATCC 29213 at 10 to 20 ug/ml measured every 2 mins for 12 mins by DiSC35 dye-based fluorescence assay; assay type: functional, organism-based
Summary of the method: (§5)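 Mid-log cells (~10⁸ CFU/mL) were suspended in PBS (S. aureus) or HEPES/glucose/KCl with EDTA (E. coli). They were preloaded with DiSC3(5) for 30 min (S. aureus) or 40 min (E. coli), and baseline fluorescence was read for 8 min. Compound was added to 20 µg/mL final, and fluorescence (ex 622/em 670 nm) was read every 2 min for 12 min. Water served as control.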

Escherichia coli [20] = assay: Induction of cytoplasmic membrane depolarization in Escherichia coli ATCC 25922 at 10 to 20 ug/ml measured every 2 mins for 12 mins by DiSC35 dye-based fluorescence assay; assay type: functional, organism-based; summary of the method: as §5
Staphylococcus aureus [21] = assay: Induction of inner membrane permeabilization in Staphylococcus aureus ATCC 29213 at 10 to 20 ug/ml measured every 2 mins for 12 mins by propidium iodide staining-based fluorescence assay; assay type: functional, organism-based
Summary of the method: (§6)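 Mid-log cells (~10⁸ CFU/mL) were suspended in PBS (S. aureus) or HEPES/glucose/KCl (E. coli). They were preincubated with propidium iodide for 30 min (S. aureus) or 40 min (E. coli), and baseline fluorescence was read for 8 min. Compound was added to 20 µg/mL final, and fluorescence (ex 535/em 617 nm) was read every 2 min for 12 min.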

Escherichia coli [22] = assay: Induction of inner membrane permeabilization in Escherichia coli ATCC 25922 at 10 to 20 ug/ml measured every 2 mins for 12 mins by propidium iodide staining-based fluorescence assay; assay type: functional, organism-based; summary of the method: as §6
HeLa [23] = assay: Cytotoxicity against human HeLa cells assessed as effect on cell morphology at 2 to 4 times MIC after 24 hrs by electron scanning microscopic method; assay type: cell-based
Summary of the method: (§7)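 HeLa cells in DMEM with 10% FBS (37 °C, 5% CO₂), seeded in 12-well plates and left to adhere overnight. Treated 24 h with compound at 2× and 4× MIC; untreated and 0.1% Triton X-100 controls. Cells washed with PBS and imaged for morphology. For live/dead imaging, stained with 2 µM calcein AM and 4.5 µM PI for 15 min at 37 °C.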

HeLa [24] = assay: Cytotoxicity against human HeLa cells at 2 to 4 times MIC after 24 hrs by calcein AM/propidium iodide staining-based fluorescence microscopic method; assay type: cell-based; summary of the method: as §7

Structure (SMILES): CCCCCCCC[N+](C)(C)CC(=O)Nc1ccc(C(=O)/C=C/c2ccccc2)cc1.[Cl-]
- MIC (Staphylococcus aureus [1]): 1 µg/mL
- MIC (Enterococcus faecalis): 1 µg/mL
- MIC (Escherichia coli [2]): 2 µg/mL
- MIC (Salmonella enterica): 4 µg/mL
- HC50 at 1 h [3]: 228 µg/mL
- MIC (Staphylococcus aureus [4]): 1 µg/mL
- MIC (Staphylococcus aureus [5]): 0.5 µg/mL
- MIC (Staphylococcus aureus [6]): 1 µg/mL
- MIC (Staphylococcus aureus [7]): 8 µg/mL
- MIC (Staphylococcus aureus [8]): 4 µg/mL
- MIC (Staphylococcus aureus [9]): 0.5 µg/mL
- MIC (Staphylococcus aureus [10]): 1 µg/mL
- MIC (Staphylococcus aureus [11]): 4 µg/mL
- MIC (Staphylococcus aureus [12]): 2 µg/mL
- Activity (Escherichia coli [13]): Active
- MBC (Staphylococcus aureus [14]): 32 µg/mL
- MBC (Staphylococcus aureus [15]): 128 µg/mL
- Ratio (Staphylococcus aureus [16]): 2
- Activity (Staphylococcus aureus [17]): 1 CFU/ml
- Activity (Escherichia coli [18]): Active
- Activity (Staphylococcus aureus [19]): Active
- Activity (Escherichia coli [20]): Active
- Activity (Staphylococcus aureus [21]): Active
- Activity (Escherichia coli [22]): Active
- Activity (HeLa [23]): Non-Toxic
- Activity (HeLa [24]): Toxic
